# Results: ChEMBL document CHEMBL1124181, “Imidazo[1,2-a]pyrimidines and imidazo[1,2-a]pyrazines: the role of nitrogen position in inotropic activity” (1988)
# Tests used:
# [1] = species: Felis catus; assay: Inotropic activity in cat papillary muscle at 10e-5 M expressed as percent of control; assay type: functional
# Procedure, shortened: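 Isolated-tissue bath preparation with contractions recorded on a polygraph. Compounds were dissolved in DMSO and added cumulatively, each concentration being allowed to produce its maximal response before the next higher one was added.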
# [2] = test system: Canis familiaris; assay: Tested in anesthetized dog for its inotropic activity after intravenous administration; assay type: functional; conditions: Canis lupus familiaris
# Procedure, shortened: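 Mongrel dogs of either sex (7-14 kg), anesthetized with sodium pentobarbital (35 mg/kg iv). Dosing was via a femoral vein cannula. Contractility was measured by a Walton-Brodie strain-gauge arch on the right ventricle (tension 50 g); heart rate by cardiometer; lead II ECG. Doses of 0.01 to 8.0 mg/kg iv were given in increasing steps at 5-min intervals. Peak responses are reported as mean ± SEM (n = 4) or mean ± range (n = 2).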
compound,measurement,setting,value
COc1ccc(-c2cn3cccnc3n2)c(OC)c1,Inotropic activity (% of control),[1],136%
COc1ccc(-c2nc3ccc[nH]c-3n2)c(OC)c1,Inotropic activity (% of control),[1],146%
COc1ccc(-c2cn3cnccc3n2)c(OC)c1,Inotropic activity (% of control),[1],114%
COc1ccc(-c2nc3cc[nH]cc-3n2)c(OC)c1,ED50,[2],0.3 mg/kg
same,Inotropic activity (% of control),[1],158%
COc1ccc(-c2cn3ccccc3n2)c(OC)c1,Inotropic activity (% of control),[1],98%
COc1ccc(-c2cn3nccnc3n2)c(OC)c1,Inotropic activity (% of control),[1],130%
COc1cc(S(C)(=O)=O)ccc1-c1cn2ccncc2n1,ED50,[2],0.02 mg/kg
same,Inotropic activity (% of control),[1],180%
COc1cc(S(C)(=O)=O)ccc1-c1nc2ccncc2[nH]1,ED50,[2],0.02 mg/kg
same,Inotropic activity (% of control),[1],176%
COc1cc([S+](C)[O-])ccc1-c1cn2ccncc2n1 (stereo not drawn),ED50,[2],0.1 mg/kg
same,Inotropic activity (% of control),[1],161%
COc1cc([S+](C)[O-])ccc1-c1nc2cnccc2[nH]1 (stereo not drawn) [ISOMAZOLE],ED50,[2],0.03 mg/kg
same,Inotropic activity (% of control),[1],172%
COc1cc(SC)ccc1-c1cn2ccncc2n1,ED50,[2],0.5 mg/kg
same,Inotropic activity (% of control),[1],140%
COc1cc(SC)ccc1-c1nc2cc[nH]cc-2n1,ED50,[2],0.2 mg/kg
same,Inotropic activity (% of control),[1],143%
COc1ccc(-c2cn3ccncc3n2)c(OC)c1,ED50,[2],0.7 mg/kg
same,Inotropic activity (% of control),[1],145%
COc1cc([S+](C)[O-])ccc1-c1nc2cccnc2[nH]1 (stereo not drawn) [SULMAZOLE],Inotropic activity (% of control),[1],112%
COc1ccc(-c2cn3ncccc3n2)c(OC)c1,Inotropic activity (% of control),[1],115%
